Data reported in publication PMC6408977 (Journal of controlled release : official journal of the …, 2019).
pKd: −log10 of the molar value. Non-standard residues stand in square brackets, D forms with d. Residues, ends and D or L forms follow the SMILES beside them. Tyr(3-I) = N[C@@H](Cc1ccc(O)c(I)c1)C(=O)O

Experiments:
albumin = details: read-out: Albumin dissociation constant; cited from earlier work
[1] = molecular target: human serum albumin (Homo sapiens) (UniProt P02768); details: cited from earlier work
[2] = Tissue biodistribution measurements; set-up: species or system Balb/c mice; details: mouse, in vivo, iv
Summary of the method: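 Female Balb/c mice, 8–12 weeks old, from an in-house colony (n = 3). Tissue radioactivity was measured at 1 h and 4 h post-injection, alongside whole-body SPECT/CT imaging at the same times.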

Compound: CC1(C)S[C@@H]2[C@H](NC(=O)Cc3ccccc3)C(=O)N2[C@H]1C(=O)O [penicillin G]
- pKd (albumin): 3.08

Compound: insulin detemir (from UniProt P01308)
- pKd [1]: 5.38

Compound: CC(C)C[C@H](NC(=O)CNC(=O)[C@H](C)NC(=O)[C@H](Cc1ccc(O)c(I)c1)NC(=O)CN)C(=O)N[C@@H](C)C(=O)NCC(=O)N[C@@H](CC(C)C)C(=O)N[C@@H](CC(C)C)C(=O)NCC(=O)N[C@@H](CC(C)C)C(=O)N[C@@H](CCC(=O)O)C(=O)NCC(=O)N[C@@H](CC(C)C)C(=O)N[C@@H](CC(C)C)C(=O)NCC(=O)N[C@@H](CC(C)C)C(=O)N1CCC[C@H]1C(=O)N[C@@H](CC(C)C)C(=O)NCC(=O)N[C@@H](CC(C)C)C(=O)N[C@@H](CC(C)C)C(=O)N[C@@H](CCC(=O)O)C(=O)NCC(=O)N[C@@H](CC(C)C)C(=O)N[C@@H](Cc1c[nH]c2ccccc12)C(=O)N[C@@H](CC(C)C)C(=O)NCC(=O)N[C@@H](CC(C)C)C(=O)N[C@@H](CCC(=O)O)C(=O)N[C@@H](CC(C)C)C(=O)N[C@@H](CCC(=O)O)C(=O)NCC(=O)N[C@@H](CC(N)=O)C(=O)O [^125I-ATRAM] (H-G[Tyr(3-I)]AGLAGLLGLEGLLGLPLGLLEGLWLGLELEGN-OH; N-terminus and C-terminus assumed)
- tissue uptake at 1 h [2]: 18 %ID/g
- tissue uptake at 4 h [2]: 10 %ID/g
